Results on 20 compounds are retold here after ChEMBL document CHEMBL1134499, “Structure-activity relationships of 1,4-dihydro-(1H,4H)-quinoxaline-2,3-diones as N-methyl-D-aspartate (glycine site) receptor antagonists. 1. Heterocyclic substituted 5-alkyl derivatives” (J Med Chem, 2001).

The test system of data set [1] is Mus musculus. In words: Ability to prevent NMDA-induced hyperlocomotion in the mouse following iv administration of 30 mg/kg dose; 10/10. The data set is classed as functional.
The species entered for a further data set is Rattus norvegicus. The data set can be described thus: Inhibition of NMDA-induced depolarizations in rat cortical wedges. The data set is classed as functional.
The next data set deals with Glutamate NMDA receptor. The data set can be described thus: Binding affinity at glycine binding site of NMDA receptor in rat cortical membranes by [3H]L-689,560 displacement. The data set is classed as cell membranes, Membrane.
Data set [2] concerns Mus musculus. In words: Ability to prevent NMDA-induced hyperlocomotion in the mouse following iv administration of 10 mg/kg dose; 5/10. The data set is classed as functional.
The nature of data set [3]: Solubility in 0.1 M aqueous D-arginine at pH 9.
Data set [4] has as its system Mus musculus. In words: Ability to prevent NMDA-induced hyperlocomotion in the mouse following iv administration of 20 mg/kg dose; 0/9. The data set is classed as functional.
Data set [5] is described as follows: Solubility in 0.1 m aqueous D-arginine at pH 9. It is filed as physicochemical.
For data set [6], the system named is Mus musculus. In words: Ability to prevent NMDA-induced hyperlocomotion in the mouse following iv administration of 20 mg/kg dose; 0/6. It is filed as functional.
In data set [7] the test system is Mus musculus. In words: Ability to prevent NMDA-induced hyperlocomotion in the mouse following iv administration of 20 mg/kg dose; 1/9. The data set is classed as functional.
Data set [8] is described as follows: Solubility in water at pH 4-5. It is filed as physicochemical.
In data set [9] the test system is Mus musculus. In words: Ability to prevent NMDA-induced hyperlocomotion in the mouse following iv administration of 10 mg/kg dose; 2/9. It is filed as functional.
Data set [10] deals with Mus musculus. The data set can be described thus: Ability to prevent NMDA-induced hyperlocomotion in the mouse following iv administration of 30 mg/kg dose; 5/9. The data set is classed as functional.
In data set [11] the test system is Mus musculus. The data set can be described thus: Ability to prevent NMDA-induced hyperlocomotion in the mouse following iv administration of 20 mg/kg dose; 6/9. It is filed as functional. An outline of the steps:
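CD1 mice (25-30 g) received NMDA 300 mg/kg sc. Test compound was given iv via a tail vein 15 min before NMDA, dissolved in buffered saline (pH 7-9) or 0.1 M aqueous D-arginine; saline-dosed controls; usually 9-10 mice per dose. Time to onset and duration of hyperlocomotion recorded up to 15 min. Score = number of animals reaching 15 min post-NMDA.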

Data set [12] deals with Mus musculus. The data set can be described thus: Ability to prevent NMDA-induced hyperlocomotion in the mouse following iv administration of 3 mg/kg dose; 0/9. It is filed as functional.
The test system of data set [13] is Mus musculus. The data set can be described thus: Ability to prevent NMDA-induced hyperlocomotion in the mouse following iv administration of 3 mg/kg dose; 3/10. The data set is classed as functional.
Data set [14] relates to Mus musculus. In words: Ability to prevent NMDA-induced hyperlocomotion in the mouse following iv administration of 15 mg/kg dose; 3/10. It is filed as functional.

Structures are written as SMILES. ≈ marks a conversion by molar mass, not a printed value.

By EC50 is commonly meant the midpoint of the concentration-response curve. What is called IC50 is the concentration at which inhibition is half-maximal. As for `C[C@@H]1CN(O)C(=O)[C@@H]1N`, the “No. protected/ No.dosed” value with Mus musculus [1] amounted to 10; in the data set on Mus musculus [2] it was 5. The EC50 in the data set listed under Rattus norvegicus is 16000 nM. Also, the IC50 on Glutamate NMDA receptor stood at 1200 nM.
At Glutamate NMDA receptor, `Cc1ncnn1Cc1c(Cl)c(Cl)cc2nc(O)c(O)nc12` registered an IC50 of 190 nM.
The term solubility denotes the dissolved amount per volume that the medium holds. Low values mean little dissolved substance, high ones much dissolved substance. For the compound `Oc1nc2cc(Cl)c(Cl)c(Cn3cccn3)c2nc1O`, the solubility in data set [3] is less than 10 µg/mL. At Glutamate NMDA receptor, this compound yielded an IC50 of 5 nM.
Turning to `CCC(c1c(Cl)c(Cl)cc2nc(O)c(O)nc12)n1ccnc1` (stereo unspecified), it took 90 nM to reach a half-maximal effect in the data set filed under Rattus norvegicus (EC50). Also, in the data set with Mus musculus [4], the “No. protected/ No.dosed” value came out at 0. The IC50 on Glutamate NMDA receptor is 3.1 nM.
Turning to `CCC(c1c(Cl)c(Cl)cc2nc(O)c(O)nc12)n1ccnn1` (stereo unspecified), the EC50 in the data set listed under Rattus norvegicus was found to be 290 nM. Further, the IC50 on Glutamate NMDA receptor was found to be 0.75 nM. Also, the solubility in data set [5] is less than 1000 µg/mL. Also, the “No. protected/ No.dosed” value in the data set with Mus musculus [6] was 0.
For `CN1CCN(Cc2cn(Cc3c(Cl)c(Cl)cc4nc(O)c(O)nc34)nn2)CC1`, in the data set on Mus musculus [7], the “No. protected/ No.dosed” value is on record as 1. This compound registered an EC50 in the data set listed under Rattus norvegicus of 88 nM. At Glutamate NMDA receptor, the IC50 amounted to 7.6 nM. For the same compound, in [8], the solubility was more than 10000 µg/mL.
As for `Oc1nc2cc(Cl)c(Cl)c(Cn3ccnc3)c2nc1O`, the EC50 in the data set listed under Rattus norvegicus was 1300 nM. The compound further yielded an IC50 at Glutamate NMDA receptor of 23 nM.
Take `Cc1nccn1Cc1c(Cl)c(Cl)cc2nc(O)c(O)nc12`: the IC50 at Glutamate NMDA receptor is 109 nM.
As to `CCC(c1c(Cl)c(Cl)cc2nc(O)c(O)nc12)n1cnnc1` (stereo unspecified), the “No. protected/ No.dosed” value in the data set on Mus musculus [9] is 2; with Mus musculus [10], 5; in the data set with Mus musculus [11] it was 6; in the data set with Mus musculus [12], 0. The compound further gave an EC50 in the data set filed under Rattus norvegicus of 90 nM. Further, the IC50 at Glutamate NMDA receptor stood at 2.6 nM. For the same compound, the solubility in data set [5] was more than 5000 µg/mL.
`Oc1nc2cc(Cl)c(Cl)c(Cn3cnnc3)c2nc1O` had an EC50 in the data set listed under Rattus norvegicus of 1090 nM. Moreover, at Glutamate NMDA receptor, the IC50 was 81 nM.
In the data set filed under Rattus norvegicus, `Cc1ncn(Cc2c(Cl)c(Cl)cc3nc(O)c(O)nc23)n1` came in with an EC50 of 640 nM. Moreover, on Glutamate NMDA receptor, the IC50 turned out to be 24 nM.
As for `Cn1nnc(Cc2c(Cl)c(Cl)cc3nc(O)c(O)nc23)n1`, on Glutamate NMDA receptor, the IC50 came to 78 nM.
On to `Oc1nc2cc(Cl)c(Cl)c(Cc3ccccn3)c2nc1O`, for which the EC50 in the data set filed under Rattus norvegicus came to 4100 nM. This compound displayed an IC50 on Glutamate NMDA receptor of 30 nM. Further, the solubility in data set [8] was less than 1000 µg/mL.
`Oc1nc2cc(Cl)c(Cl)c(Cn3ccnn3)c2nc1O` gave an EC50 in the data set listed under Rattus norvegicus of 350 nM. The compound also registered an IC50 on Glutamate NMDA receptor of 1 nM.
On to `Oc1nc2cc(Cl)c(Cl)c(Cn3cncn3)c2nc1O`, for which the solubility in data set [3] is less than 10 µg/mL. Also, at Glutamate NMDA receptor, the IC50 came out at 25 nM.
With `CCN(CC)Cc1cn(Cc2c(Cl)c(Cl)cc3nc(O)c(O)nc23)nn1`, the response in the data set filed under Rattus norvegicus was half-maximal at 150 nM (EC50). Further, in the data set with Mus musculus [4], the “No. protected/ No.dosed” value was 0. This compound returned an IC50 on Glutamate NMDA receptor of 6 nM.
The compound `CCCn1cnc(Cc2c(Cl)c(Cl)cc3nc(O)c(O)nc23)c1` showed an EC50 in the data set listed under Rattus norvegicus of 350 nM. This compound also came in with an IC50 on Glutamate NMDA receptor of 4.4 nM. The “No. protected/ No.dosed” value in the data set with Mus musculus [11] came to 6. In data set [8], this compound displayed a solubility of more than 10000 µg/mL.
`CCC(c1c(Cl)c(Cl)cc2nc(O)c(O)nc12)n1cncn1` (stereo unspecified) registered an EC50 in the data set listed under Rattus norvegicus of 420 nM. On Glutamate NMDA receptor, this compound showed an IC50 of 4 nM. In addition, the solubility in [5] is approximately 1000 µg/mL (≈ 2940 µM).
For the compound `Oc1nc2cc(Cl)c(Cl)cc2nc1O` [2,3-DIHYDROXY-6,7-DICHLOROQUINOXALINE], the IC50 on Glutamate NMDA receptor was 2000 nM.
On to `O=c1[nH]c2cc(Cl)c(Cl)c([N+](=O)[O-])c2[nH]c1=O` [LICOSTINEL], for which the “No. protected/ No.dosed” value in the data set with Mus musculus [13] turned out to be 3; in the data set on Mus musculus [14] it was 3; in the data set with Mus musculus [2] it was 5. Besides, in the data set filed under Rattus norvegicus, the EC50 came out at 1100 nM. Further, at Glutamate NMDA receptor, the IC50 was found to be 1.4 nM.
